According to ChEMBL document CHEMBL3351411, “Identification and synthesis of quinolizidines with anti-influenza a virus activity” (ACS Med Chem Lett, 2014):
Calls of active or inactive are those of the source. No cut-off for these calls is given here.

Legend:
[1] = test system: Influenza A virus; assay: Antiviral activity against Influenza A virus (A/Puerto Rico/8/34(H1N1)) infected in MDCK cells assessed as inhibition of virus-induced cytocidal activity after 48 hrs by CellTiter-Glo assay; format: functional, organism-based; conditions: A/Puerto Rico/8/1934(H1N1)
Summary of the method: (§1)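 MDCK cells infected with PR8 (mouse-adapted A/Puerto Rico/8/1934) or VR1679 at MOI = 1 and treated with compound at various concentrations for 2 days. Percent protection from virus killing was calculated by a formula. EC50 is the concentration giving 50% protection from the cytocidal effect. Values are mean ± SD of three independent experiments.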

[2] = Cytotoxicity against MDCK cells assessed as reduction in cell viability after 48 hrs by CellTiter-Glo assay; format: cell-based, Canis lupus familiaris; conditions: dog
Summary of the method: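 Uninfected MDCK cells were exposed to compound. CC50 is the concentration that reduced cell viability by 50%.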

[3] = test system: Influenza A virus H3N2; assay: Antiviral activity against Influenza A virus H3N2 VR1679 infected in MDCK cells assessed as inhibition of virus-induced cytocidal activity after 48 hrs by CellTiter-Glo assay; format: functional, organism-based; summary of the method: as §1
[4] = test system: Influenza A virus H3N2; assay: Antiviral activity against Influenza A virus H3N2 VR1679 infected in MDCK cells assessed as inhibition of virus-induced cytocidal activity compound treated 4 hrs post infection by time of addition assay; format: functional, organism-based
Summary of the method: (§2)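 Time-of-addition assay: MDCK cells infected with VR1679 at MOI = 0.1, with compound added before infection or at various times post-infection. Percent protection of cells from virus killing was calculated by a formula. Data are the average of two independent experiments.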

[5] = test system: MDCK; assay: Binding affinity to recombinant Influenza A virus (A/Puerto Rico/8/1934(H1N1)) nucleoprotein in culture medium assessed as protection from Influenza A virus H3N2 VR1679-induced MDCK cytocidal activity after 2 days by CellTiter-Glo assay; format: cell-based
Summary of the method: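 MDCK cells infected with VR1679 at MOI = 1, treated with compound with or without recombinant A/Puerto Rico/8/1934 NP at 500 μg/mL in the culture medium. Percent protection from virus killing was read 2 days after infection. Values are mean ± SD of three independent experiments.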

[6] = test system: Influenza A virus H3N2; assay: Antiviral activity against Influenza A virus H3N2 VR1679 infected in MDCK cells assessed as inhibition of virus-induced cytocidal activity compound treated 6 hrs post infection by time of addition assay; format: functional, organism-based; summary of the method: as §2
[7] = test system: Influenza A virus H3N2; assay: Antiviral activity against Influenza A virus H3N2 VR1679 infected in MDCK cells assessed as inhibition of viral nucleoprotein production at 10 uM after 6 hrs by immunostaining-based confocal microscopy; format: functional, organism-based
Summary of the method: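 VR1679 infected MDCK cells at MOI = 1 with compound at 10 μM for 6 h. Cells were immunostained with FITC-conjugated anti-NP antibodies and DAPI for nuclei, and viral NP was imaged by laser-scanning confocal microscopy. Infected cells without compound served as controls.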

[8] = test system: Influenza A virus H3N2; assay: Antiviral activity against Influenza A virus H3N2 VR1679 infected in MDCK cells assessed as inhibition of virus-induced cytocidal activity pretreated with compound before infection by time of addition assay; format: functional, organism-based; summary of the method: as §2
[9] = test system: Influenza A virus H3N2; assay: Antiviral activity against Influenza A virus H3N2 VR1679 infected in MDCK cells assessed as inhibition of virus-induced cytocidal activity compound treated 2 hrs post infection by time of addition assay; format: functional, organism-based; summary of the method: as §2
[10] = Selectivity ratio of EC50 for Influenza A virus (A/Puerto Rico/8/34(H1N1)) infected in MDCK cells to EC50 for Influenza A virus H3N2 VR1679 infected in MDCK cells; format: functional

Row | Compound | EC50 [1] [µM] | CC50 at 48 h [2] [µM] | other results
1 | CN1CC2CC(C1)c1cccc(=O)n1C2 (configuration not stated) | > 80 | > 80 | 
2 | C1=C2CCCN(CC3CCC3)[C@H]2[C@@H]2C[C@H]1[C@H]1CCCCN1C2 | 18.8 | > 80 | 
3 | CN1CCCC2=C[C@H]3C[C@H](CN4CCCC[C@H]34)[C@@H]21 | 9.6 | > 80 | 
4 | CC(C)CN1CCCC2=C[C@H]3C[C@H](CN4CCCC[C@H]34)[C@@H]21 | 34.5 | > 80 | 
5 | CN1CCC[C@@H]2C[C@H]3C[C@H](CN4CCCC[C@H]34)[C@@H]21 | 6.2 | > 80 | inhibition [3]: Active; inhibition [4]: Active; Activity [5]: Active; inhibition [6]: inactive; inhibition [7]: Active; inhibition [8]: Active; inhibition [9]: Active
6 | CN1CCC[C@H]2C[C@H]3C[C@H](CN4CCCC[C@H]34)[C@@H]21 | 8.1 | > 80 | 
7 | C1CCN2C[C@@H]3C[C@@H](CN4CCCC[C@@H]34)[C@H]2C1 [SPARTEINE] | 19.7 | > 80 | 
8 | O=C1CCC[C@@H]2[C@H]3CCC[N+]4([O-])CCC[C@@H](CN12)[C@@H]34 (some centres not stated) [OXYMATRINE] | > 80 | > 80 | 
9 | C1=C2CCCN[C@H]2[C@@H]2C[C@H]1[C@H]1CCCCN1C2 | 14.5 | > 80 | 
10 | O=c1cccc2n1C[C@@H]1CNC[C@H]2C1 [CYTISINICLINE] | > 80 | > 80 | 
11 | C1=C2CCCN(CC3CCCCC3)[C@H]2[C@@H]2C[C@H]1[C@H]1CCCCN1C2 | 29.3 | > 80 | 
12 | NC12CC3CC(CC(C3)C1)C2 [AMANTADINE] | > 80 | > 80 | 
13 | C1CN[C@@H]2C(C1)C[C@H]1C[C@@H]2CN2CCCC[C@H]12 (mixture of isomers) | 11.2 | > 80 | 
14 | C1CCN2C[C@@H]3C[C@@H](CN4CCCC[C@H]34)[C@H]2C1 | 21.3 | > 80 | 
15 | Cc1onc(-c2ccccc2)c1C(=O)N1CCN(c2ccc([N+](=O)[O-])cc2Cl)CC1 [NUCLEOZIN] | 0.71 | > 80 | 
16 | O=C(NCCN1CCCC2=C[C@H]3C[C@H](CN4CCCC[C@H]34)[C@@H]21)c1ccccc1F | 5.5 | > 80 | 
17 | CCN1CCCC2=C[C@H]3C[C@H](CN4CCCC[C@H]34)[C@@H]21 | 7.7 | > 80 | 
18 | CCOC(=O)C1=C[C@@H](OC(CC)CC)[C@H](NC(C)=O)[C@@H](N)C1 [OSELTAMIVIR] | > 80 | > 80 | EC50 [3]: > 80 µM; Ratio EC50 [10]: >200; inhibition [4]: Active; Activity [5]: inactive; inhibition [6]: inactive; inhibition [7]: inactive; inhibition [8]: Active; inhibition [9]: Active
19 | O=C1CCC[C@@H]2[C@H]3CCCN4CCC[C@@H](CN12)[C@@H]34 [MATRINE] | > 80 | > 80 | 
20 | C1=C2CCCN(CC3CC3)[C@H]2[C@@H]2C[C@H]1[C@H]1CCCCN1C2 | 15.1 | > 80 | 
21 | O=C(c1ccc(C(=O)N2CCCC3=C[C@H]4C[C@H](CN5CCCC[C@H]45)[C@@H]32)s1)N1CCCC2=C[C@H]3C[C@H](CN4CCCC[C@H]34)[C@@H]21 | 2.4 | > 80 | 
